Data on nine molecules can be found in ChEMBL document CHEMBL2321821, “Inhibition of the β-carbonic anhydrases from Mycobacterium tuberculosis with C-cinnamoyl glycosides: identification of the first inhibitor with anti-mycobacterial activity” (Bioorg Med Chem Lett, 2013).

Test [1] is described as follows: Inhibition of Mycobacterium tuberculosis Rv3273 beta-carbonic anhydrase by stopped flow assay. The method in brief:
(§1)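 Recombinant mtCA enzyme. CO2 hydration was followed by stopped-flow with phenol red indicator (0.02 mM) read at 557 nm, in 20 mM Hepes pH 7.5 with 20 mM Na2SO4, over 10–100 s. CO2 was 1.7–17 mM. Inhibitor was diluted in water and preincubated with enzyme 15 min at room temperature. Uncatalyzed rate subtracted; three determinations.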

Test [2] can be described thus: Inhibition of Mycobacterium tuberculosis Rv1284 beta-carbonic anhydrase by stopped flow assay. A digest of the protocol: as §1
The test system of test [3] is Mycobacterium tuberculosis. Nature of the test: Antimicrobial activity against Mycobacterium tuberculosis H37Rv assessed as growth inhibition at 50 ug/ml after 7 days by serial twofold dilution method. Format: functional, organism-based. The method in brief:
(§2)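 Broth microdilution against H37Rv in Middlebrook 7H9-ADS-G, with 0.05% Tween 80. Compounds from DMSO stock (10 mg/ml), twofold serial dilution on plate. Inoculum is a 1/25 dilution of a mid-log suspension (McFarland 1.0), ~10⁶ CFU per well. Rifampicin control; growth and sterility controls. Incubated 37 °C for 7 days. Growth read visually by turbidity; run in duplicate.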

Test [4] can be described thus: Inhibition of Mycobacterium tuberculosis Rv3588c beta-carbonic anhydrase by stopped flow assay. A digest of the protocol: as §1
In test [5] the test system is Mycobacterium tuberculosis. Nature of the test: Antimicrobial activity against Mycobacterium tuberculosis H37Rv after 30 days. The test is classed as functional. A digest of the protocol:
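M. tuberculosis H37Rv, fresh culture, ~1 × 10³ CFU plated onto solid Middlebrook 7H11 with ADS (1/10 v/v) and glycerol (1% v/v). Compound added to molten medium in wells at chosen concentrations. Incubated 37 °C for 30 days, then inspected visually. MIC99.9% taken as the concentration giving 99.9% reduction in cell counts.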

Test [6] deals with Mycobacterium tuberculosis. The test can be described thus: Antimicrobial activity against Mycobacterium tuberculosis H37Rv assessed as growth inhibition at < /= 25 ug/ml after 7 days by serial twofold dilution method. The test is classed as functional, organism-based. The method in brief: as §2
Test [7] deals with Mycobacterium tuberculosis. The test can be described thus: Antimicrobial activity against Mycobacterium tuberculosis H37Rv assessed as growth inhibition at 100 ug/ml after 7 days by serial twofold dilution method. The test is classed as functional, organism-based. The method in brief: as §2

≈ marks a conversion by molar mass, not a printed value. Calls of active or inactive are those of the source. The rule behind the calls is not given here.

The Ki is the dissociation constant of the complex between target and ligand, obtained from inhibition or displacement. A lower Ki goes with higher affinity. For the molecule `Oc1ccccc1` [PHENOL], the inhibitory constant (Ki) came to 79 µM in test [1] and 64 µM in test [2].

For orientation: MIC means the least concentration at which growth counts as inhibited. Take `CC(=O)OC[C@H]1O[C@@H](CC(=O)/C=C/c2cccc(O)c2)[C@H](OC(C)=O)[C@@H](OC(C)=O)[C@@H]1OC(C)=O`: the “growth inhibition (GI)” value in test [3] and in test [7] was “Active” each time. The inhibition constant (Ki) in test [4] was 0.64 µM; in test [1], 19 µM; in test [2] it was 2.1 µM. This molecule also yielded an MIC in test [5] of 3.12 µg/mL (≈ 6.35 µM). In addition, in test [6], the “growth inhibition (GI)” value is “inactive”.

Turning to `CC(=O)OC[C@H]1O[C@@H](CC(=O)/C=C/c2ccc(O)cc2)[C@H](OC(C)=O)[C@@H](OC(C)=O)[C@H]1OC(C)=O`, the “growth inhibition (GI)” value in test [3], in test [6] and in test [7] was “inactive” each time. Also, the Ki was determined as 1.15 µM in test [4], 12 µM in test [1] and 4.5 µM in test [2].

For `O=C(/C=C/c1cccc(O)c1)C[C@@H]1O[C@H](CO)[C@H](O)[C@H](O)[C@H]1O`, the “growth inhibition (GI)” value in test [3] and in test [7] was “Active” in each case. For the same molecule, the Ki in test [4] stood at 0.51 µM; in test [1], 3.25 µM; in test [2], 1.16 µM. For the same molecule, the lowest concentration to inhibit growth in test [5] (MIC) was 100 µg/mL (≈ 308 µM). For the same molecule, the “growth inhibition (GI)” value in test [6] is “inactive”.

Turning to `O=C(/C=C/c1ccc(O)cc1)C[C@@H]1O[C@H](CO)[C@H](O)[C@H](O)[C@H]1O`, the “growth inhibition (GI)” value in test [3], in test [6] and in test [7] was “inactive” each time. The figures for the inhibitory constant (Ki) in test [4], in test [1] and in test [2] were 0.94 µM, 4.13 µM and 4.5 µM, respectively.

For the molecule `O=C(/C=C/c1ccc(O)cc1)C[C@@H]1O[C@H](CO)[C@@H](O)[C@H](O)[C@H]1O`, the “growth inhibition (GI)” value in test [3] and in test [7] was “Active” each time. Also, the values for the Ki in test [4], in test [1] and in test [2] were 0.13 µM, 4.13 µM and 0.93 µM, respectively. In addition, in test [6], the “growth inhibition (GI)” value is “inactive”.

As to `CC(=O)OC[C@H]1O[C@@H](CC(=O)/C=C/c2ccc(O)cc2)[C@H](OC(C)=O)[C@@H](OC(C)=O)[C@@H]1OC(C)=O`, the “growth inhibition (GI)” value in test [3] and in test [7] was “Active” in each case. Moreover, the Ki in test [4] was found to be 0.35 µM; in test [1], 13.1 µM; in test [2], 2.9 µM. This molecule also yielded an MIC in test [5] greater than 100 µg/mL. Moreover, the “growth inhibition (GI)” value in test [6] was “inactive”.

Consider `O=C(/C=C/c1cccc(O)c1)C[C@@H]1O[C@H](CO)[C@@H](O)[C@H](O)[C@H]1O`, for which the “growth inhibition (GI)” value in test [3], in test [6] and in test [7] was “inactive” in each case. Moreover, the figures for the inhibitory constant (Ki) in test [4], in test [1] and in test [2] were 0.24 µM, 6.21 µM and 0.14 µM, respectively.

In the case of `CC(=O)OC[C@H]1O[C@@H](CC(=O)/C=C/c2cccc(O)c2)[C@H](OC(C)=O)[C@@H](OC(C)=O)[C@H]1OC(C)=O`, the “growth inhibition (GI)” value in test [3], in test [6] and in test [7] was “inactive” throughout. Further, the inhibition constant Ki in test [4] was 0.87 µM; in test [1] it was 15.6 µM; in test [2], 3.8 µM.
